# Assay results as given in ChEMBL document CHEMBL3045526, “Tailoring the structure of aminobisphosphonates to target plant P5C reductase” (J Agric Food Chem, 2008).
# The source made the active and inactive calls. The rule behind the calls is not given here.
# What was measured:
# [1] = test system: Arabidopsis thaliana; assay: Growth inhibition of Arabidopsis thaliana suspension cultured cells assessed as reduction in dry weight increase measured 8 days after compound incubation; format: functional
# Method in brief: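 Same A. thaliana Columbia suspension cultures, inoculated at 3.2–3.5 mg mL-1 dry weight. Filter-sterilized compounds (pH 6.0 with KOH) added at increasing concentrations once density reached 4.0 mg mL-1. After 8 days, when controls reached early stationary phase, cells were vacuum-filtered and oven-dried (90 °C, 48 h). Dry weight increase given as % of control; 50% growth-reduction concentration derived.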
# [2] = molecular target: T1, Pyrroline-5-carboxylate reductase (Arabidopsis thaliana, UniProt P54904); assay: Inhibition of Arabidopsis thaliana P5C assessed as reduction in NADH oxidation incubated at 35 degC up to 10 min
# T1 sequence (P54904 whole entry): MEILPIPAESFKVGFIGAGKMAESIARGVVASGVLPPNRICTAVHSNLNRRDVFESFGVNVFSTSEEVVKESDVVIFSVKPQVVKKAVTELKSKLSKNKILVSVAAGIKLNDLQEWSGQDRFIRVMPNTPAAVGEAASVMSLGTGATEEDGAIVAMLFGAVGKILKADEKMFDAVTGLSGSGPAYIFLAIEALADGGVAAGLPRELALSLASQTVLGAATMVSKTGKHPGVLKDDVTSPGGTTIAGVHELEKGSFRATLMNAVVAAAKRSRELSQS
# Method in brief: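 P5C reductase partially purified from stationary-phase A. thaliana cultured cells. Forward reaction run in 100 mM Tris-HCl pH 8.0, 0.1 mM MgCl2, 2 mM DL-P5C, 0.25 mM NADH, with 0.15–0.20 nkat enzyme. A340 followed at 35 °C for up to 10 min against P5C-free blanks. Inhibitor final 5 µM–5 mM (pH 7.5–8.0), triplicate. IC50 by linear regression of % activity vs log concentration.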
# [3] = test system: Arabidopsis thaliana; assay: Growth inhibition of Arabidopsis thaliana suspension cultured cells assessed as reduction in dry weight increase at 0.2 mM measured 8 days after compound incubation in presence of exogenously supplied 10 mM glutamine; format: functional
# Method in brief: (§1)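 A. thaliana Columbia suspension cells (MS medium, 0.3% sucrose, 2,4-D and BAP 0.5 mg L-1 each; 24 °C, 100 rpm, dim light). Flasks inoculated at 3.2–3.5 mg mL-1 dry weight. Inhibitor (pH 6.0) plus filter-sterilized amino acids added together at 4.0 mg mL-1. Dry weight increase after 8 days (oven, 90 °C, 48 h) given as % of untreated control. Four replicates.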
# [4] = test system: Arabidopsis thaliana; assay: Growth inhibition of Arabidopsis thaliana suspension cultured cells assessed as reduction in dry weight increase at 0.2 mM measured 8 days after compound incubation in presence of exogenously supplied 10 mM glutamine and 2 mM proline; format: functional; method in brief: as §1
# [5] = test system: Arabidopsis thaliana; assay: Growth inhibition of Arabidopsis thaliana suspension cultured cells assessed as reduction in dry weight increase at 0.2 mM measured 8 days after compound incubation in presence of exogenously supplied 2 mM proline; format: functional; method in brief: as §1
SMILES,growth inhibition (GI) [1],IC50 [2],other results
"O=P(O)(O)C(Nc1cccc(Cl)c1Cl)P(=O)(O)O [2,3-DICHLOROPHENYLAMINOMETHYLENEBISPHOSPHONIC ACID]",Active,,
"O=P(O)(O)C(Nc1c(Cl)cccc1Cl)P(=O)(O)O [2,6-DICHLOROPHENYLAMINOMETHYLENEBISPHOSPHONIC ACID]",Active,,
"Cc1cc(C)cc(NC(P(=O)(O)O)P(=O)(O)O)c1 [3,5-DIMETHYLPHENYLAMINOMETHYLENEBISPHOSPHONIC ACID]",,1.07 mM,
"O=P(O)(O)C(Nc1cc(Cl)cc(Cl)c1)P(=O)(O)O [(3,5-DICHLOROPHENYLAMINO)METHYLENEDIPHOSPHONIC ACID]",,,growth inhibition (GI) [3]: Active; growth inhibition (GI) [4]: inactive; growth inhibition (GI) [5]: Active; GI50 ([1]; 192 h): 240 µM
O=P(O)(O)C(N1CCCCCCC1)P(=O)(O)O [N-(HEPTAMETHYLENEIMINO)METHYLENEBISPHOSPHONIC ACID],,533 mM,
O=P(O)(O)C(N1CCCCCC1)P(=O)(O)O [N-(HEXAMETHYLENEIMINO)METHYLENEBISPHOSPHONIC ACID],,74.4 mM,
